Data reported in ChEMBL document CHEMBL1152513, “Synthesis and characterizations of novel quinoline derivatives having mixed ligand activities at the kappa and mu receptors: Potential therapeutic efficacy against morphine dependence” (Bioorg Med Chem, 2009).
Active and inactive are the calls of the source. The calls are words filed in the database; no cut-off is given here.

Legend:
[1] = tested on: Mus musculus; assay: Inhibition of naloxone-induced stereotype jumping in morphine treated mouse at 20 mg/kg, iv for 6 days; format: functional, organism-based; design: dose 20 mg/kg
[2] = molecular target: Kappa-type opioid receptor (Homo sapiens) (UniProt P41145); assay: Displacement of [3H]dynorphin from human kappa opioid receptor expressed in C6 giloma cells measured total binding per mg of protein at 5 uM; format: cell-based
In short: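 Membranes from C6 glioma cells stably transfected with human KOR (G418 selected), harvested in PBS, homogenized in 50 mM Tris–HCl pH 7.4 and spun at 30,000g. Nonspecific binding defined with 10 µM U50488H. Read by filtration and counting.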

[3] = tested on: Mus musculus; assay: Inhibition of naloxone-induced weight loss in mouse at 20 mg/kg, iv for 6 days; format: functional, organism-based; design: dose 20 mg/kg
[4] = organism: Rattus norvegicus; assay: Induction of ERK phosphorylation in rat primary astrocyte at 40 uM after 10 mins
In short: (§1)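 Primary astrocytes from neocortex of newborn rat pups (<24 h), grown 10 days, then serum-starved 48 h. Treated 10 min at 40 µM; antagonists added 1 h before stimulation. pERK1/2 measured by western blot, 40 µg protein/lane, 10% SDS-PAGE, anti-p-ERK at 1:1000. Mean ± SEM of at least 3 blots, compared with untreated control.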

[5] = molecular target: Mu-type opioid receptor (Rattus norvegicus) (UniProt P33535); assay: Displacement of [3H]DAMGO from mu opioid receptor in rat brain measured total binding per mg of protein at 5 uM; format: tissue-based
[6] = organism: Rattus norvegicus; assay: Induction of ERK phosphorylation in rat primary astrocyte at 40 uM after 10 mins in presence of naloxone; in short: as §1

Chain of Mu-type opioid receptor (Rattus norvegicus) (P33535 whole entry): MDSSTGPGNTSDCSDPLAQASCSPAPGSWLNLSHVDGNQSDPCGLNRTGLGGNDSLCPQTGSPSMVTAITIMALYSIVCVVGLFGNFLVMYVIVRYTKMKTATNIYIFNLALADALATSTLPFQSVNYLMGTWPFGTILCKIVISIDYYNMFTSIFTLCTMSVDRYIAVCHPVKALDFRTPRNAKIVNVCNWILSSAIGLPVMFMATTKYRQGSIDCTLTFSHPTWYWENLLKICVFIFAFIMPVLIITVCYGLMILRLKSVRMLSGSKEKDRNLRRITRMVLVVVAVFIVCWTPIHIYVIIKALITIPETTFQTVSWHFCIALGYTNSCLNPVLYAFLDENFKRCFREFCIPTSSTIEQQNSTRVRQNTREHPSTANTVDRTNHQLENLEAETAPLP
Chain of Kappa-type opioid receptor (Homo sapiens) (P41145 whole entry): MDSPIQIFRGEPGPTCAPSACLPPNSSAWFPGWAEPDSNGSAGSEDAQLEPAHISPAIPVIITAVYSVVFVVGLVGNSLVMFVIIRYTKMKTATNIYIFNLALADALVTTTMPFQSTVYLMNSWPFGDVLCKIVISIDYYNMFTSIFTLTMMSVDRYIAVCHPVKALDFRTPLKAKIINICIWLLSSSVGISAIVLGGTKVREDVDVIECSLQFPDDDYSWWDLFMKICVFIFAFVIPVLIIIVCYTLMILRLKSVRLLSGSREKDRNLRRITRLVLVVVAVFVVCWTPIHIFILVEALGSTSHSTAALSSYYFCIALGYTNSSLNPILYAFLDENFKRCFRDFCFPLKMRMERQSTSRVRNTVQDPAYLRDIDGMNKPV

SMILES	Activity [1]	Activity [2]	Activity [3]	Activity [4]	Activity [5]	Activity [6]
Cc1ccc(C(=O)Nc2cc(C)nc3ccccc23)cc1	Active	58%	Active	Active	62%	
C[C@@H](NC(=O)[C@@H](N)Cc1ccc(O)cc1)C(=O)NCC(=O)N(C)[C@@H](Cc1ccccc1)C(=O)NCCO					76%	
Cc1cc(NCC(=O)Nc2ccccc2)c2ccccc2n1	Active	38%		Active	30%	inactive
Cc1cc(N)c2ccccc2n1		71%		Active	95%	
O=C(CCCl)Nc1ccccc1		59%	Active	Active	61%	
Cc1cc(NCC(=O)Nc2cc(Cl)ccc2Cl)c2ccccc2n1		74%		Active	66%	
Cc1cc(NCC(=O)Nc2ccccc2Cl)c2ccccc2n1	Active	52%		Active	52%	
Cc1cc(NC(=O)C(Cl)Cl)c2ccccc2n1		77%		Active	106%	
Cc1ccc(NC(=O)CCNc2cc(C)nc3ccccc23)cc1		56%		Active	23%	
Cc1cc(N(CC(=O)NC2CCCCC2)CC(=O)NC2CCCCC2)c2ccccc2n1		114%		Active	53%	
COc1ccc(NC(=O)CNc2cc(C)nc3ccccc23)cc1		44%		Active	27%	
Cc1ccc(NC(=O)CNc2cc(C)nc3ccccc23)cc1	Active	90%		Active	47%	
